TRPC4 inh: inhibitors of mouse TRPC4 channel; HEK293 TRPC4beta/mu-opioid, DAMGO-evoked Fluo4 calcium flux; stronger effect = lower value; B-score at 10 µM; 0.39% of 300,000 active;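 active = B-score over 3 SD under the library average, no early fluorescence shift, positive overall ratio signal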
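Test system – stable TRPC4beta/mu-opioid receptor HEK293 cells · Probe or stimulus – DAMGO, a submaximal dose followed by a maximal one · Dosing – one concentration per compound · Signal – Fluo4 calcium fluorescence by kinetic imaging, 5 s 1 Hz baseline · Evaluation – per-well B score of integrated baseline-normalized Fluo4 ratio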
TRPC4 PAM: allosterically enhances the mouse TRPC4 cation channel; Q9QUQ5; HEK293 TRPC4beta/mu-opioid, DAMGO EC20, Fluo-4 Ca2+ flux; stronger effect = higher value; B-score at 10 µM; 0.42% of 310,000 active; AID 2227;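 active = B-score of calcium response area above 5 SD of library B-scores, with initial fluorescence ratio within 5 SD of library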
TRPC6 activator: activates the mouse TRPC6 cation channel | 0.13% of 310,000 active | HEK293-TRPC6 membrane potential dye fluorescence; stronger effect = higher value | B-score at 10 µM | Q61143 | AID 2550;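 active = B-score of the integrated fluorescence ratio above library mean plus 3 SD, and starting fluorescence ratio within library mean plus 5 SD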;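 also: higher score means more depolarization so channel activation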
Kir21 inh: Kir2.1 (mouse) channel inhibition. HEK293-Kir2.1, FluxOR thallium flux fluorescence; stronger effect = lower value. B-score at 10 µM. 0.85% of 310,000 active. AID 1672;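 active = fluorescence ratio B-score at or below minus 3 SD of library scores, with starting-brightness B-score within 2 SD, cut at about -4.2 in these data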;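 also: channel flux triggered by added potassium and thallium sulfate stimulus; B-score of peak minus minimum fluorescence over baseline after thallium stimulus; more negative B-score means stronger Kir2.1 block with less thallium influx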
Target sequence (P35561 whole entry, looked up): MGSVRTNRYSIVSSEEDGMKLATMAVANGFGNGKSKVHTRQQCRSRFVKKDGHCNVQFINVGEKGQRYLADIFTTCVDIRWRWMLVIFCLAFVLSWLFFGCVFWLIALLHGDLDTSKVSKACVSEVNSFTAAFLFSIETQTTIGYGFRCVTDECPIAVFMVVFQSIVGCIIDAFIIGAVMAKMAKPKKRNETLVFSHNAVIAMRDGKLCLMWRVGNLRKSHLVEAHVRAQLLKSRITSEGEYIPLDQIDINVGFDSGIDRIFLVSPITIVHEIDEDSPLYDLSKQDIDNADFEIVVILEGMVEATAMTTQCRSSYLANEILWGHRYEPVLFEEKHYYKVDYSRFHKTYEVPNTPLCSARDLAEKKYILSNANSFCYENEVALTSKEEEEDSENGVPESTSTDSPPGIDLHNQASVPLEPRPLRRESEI
TRPC4 agonist: activators of mouse TRPC4 channel; Q9QUQ5; HEK293 TRPC4beta/mu-opioid, Fluo4 calcium fluorescence; stronger effect = higher value; B-score at 10 µM; 0.49% of 310,000 active; AID 2237;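 active = B-score above 5 SD of library B-scores, and initial fluorescence ratio not above library mean plus 5 SD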;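 also: positive B-score marks a calcium rise read as TRPC4 activation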
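Material: TRPC4beta and mu-opioid receptor HEK293 stable cells | Incubation: 45 min room-temperature Fluo4 loading, 110 s read | Detection: Kinetic Fluo4 calcium fluorescence | Measure: Integrated baseline-normalised fluorescence ratio, converted to per-well B score | Benchmarks: Low control buffer alone, high control maximal DAMGO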
TRPC6 inhibitor: inhibitors of mouse TRPC6 channel; B-score at 10 µM; Q61143; 1.1% of 310,000 active; HEK293-TRPC6, membrane potential dye, ACh-evoked depolarization; stronger effect = lower value;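 active = B-score under library mean minus 3 SD, initial fluorescence not abnormally high, positive integrated signal ratio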;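 also: B-score derived from integrated fluorescence ratio over the kinetic read; more negative B-score means stronger inhibition of depolarization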
TRPC4 sel inh 2: mouse TRPC4 off-target activity of TRPC6 inhibitors, second screen; shares compounds with TRPC6 inhibitor; HEK293 TRPC4/MOR, membrane potential dye fluorescence; channel activated by saturating DAMGO dose; inhibition, % at 10 µM; 42% of 920 active; AID 2776;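 active = compounds whose fluorescence signal differed from control wells by over 3 SD, either direction, in both duplicate plates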
TRPC4 spec: mouse TRPC4 off-target activity of TRPC6 inhibitors; activity change, negative = inhibition, % at 10 µM; shares compounds with TRPC6 inhibitor; 61% of 920 active; HEK293 TRPC4/mu-opioid, membrane potential fluorescence; AID 2777;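 active = rise or fall in signal beyond 3 SD of buffer-only wells in both replicate plates, either sign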;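 also: integrated kinetic ratio of fluorescence range over baseline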
HEK293 MPD ctr 2-1: second check of TRPC6 inhibitor effects in parental HEK293 cells; signal change vs control, % at 10 µM; parental HEK293 membrane potential dye fluorescence; maximal acetylcholine challenge after compound addition; shares compounds with TRPC6 inhibitor; 31% of 920 active;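 active = membrane potential signal moving either way by over 3 SD of the maximum-effect control, in both duplicate plates, meaning non-specific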
HEK293 MPD ctr-1: parental HEK293 nonspecific activity of TRPC6 inhibitors; 60% of 920 active; shares compounds with TRPC6 inhibitor; parental HEK293 membrane potential dye fluorescence; AID 2780; membrane potential signal change, % at 10 µM;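 active = membrane potential signal shifting up or down by more than 3 SD of buffer-only wells, on both duplicate plates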
HEK293 MPD ctr-2: parental HEK293 nonspecific activity of TRPC6 modulators; shares compounds with TRPC6 inhibitor; membrane potential dye fluorescence; membrane potential signal change, % at 10 µM; 51% of 2,400 active; AID 488924;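 active = membrane potential signal moves up or down beyond 5 SD from buffer-only wells, on both duplicate plates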
HEK293 MPD ctr 2-2: second counter-screen for TRPC6 modulators: effect in parental HEK293 cells. 14% of 2,400 active. inhibition, % at 10 µM. AID 488926. membrane potential dye fluorescence; after compound, maximal acetylcholine stimulation. shares compounds with TRPC6 inhibitor;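 active = membrane potential signal drops by more than 5 SD from the mean control signal, in both duplicate plates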
TRPC4/MOR mod: mouse TRPC4 off-target activity of TRPC6 modulators | shares compounds with TRPC6 inhibitor | HEK293 TRPC4/mu-opioid, membrane potential fluorescence | percent change from control (negative = decrease, positive = increase), % at 10 µM | 69% of 2,400 active;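 active = membrane potential signal moved up or down beyond 5 SD of buffer control wells, in both duplicate plates, actives on both sides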
TRPC4/MOR inh 2: mouse TRPC4 off-target activity of TRPC6 modulators, second screen; 55% of 2,400 active; inhibition, % at 10 µM; shares compounds with TRPC6 inhibitor; AID 488928; HEK293 TRPC4/mu-opioid, membrane potential dye fluorescence; stimulated with maximal-effect DAMGO;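 active = drop in membrane potential signal beyond 5 SD of the control wells in both duplicate plates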;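 also: TRPC4 counter screen for TRPC6 hits run under conditions tuned for TRPC6 not TRPC4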
TRPC6 block conf: mouse TRPC6 inhibitor confirmation; HEK293-TRPC6, membrane potential dye, ACh-evoked depolarization; inhibition, % at 10 µM; 43% of 3,300 active; shares compounds with TRPC6 inhibitor;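 active = fluorescence ratio falls more than 5 SD below the full-stimulation control mean, in both duplicate runs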;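 also: integrated fluorescence ratio of peak minus minimum over baseline after agonist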
TRPC6 act conf: mouse TRPC6 activator confirmation | shares compounds with TRPC6 inhibitor | HEK293-TRPC6 membrane potential dye fluorescence, FDSS | activation, % at 10 µM | 11% of 2,800 active | AID 488961;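 active = ratio signal rise beyond 5 SD above unstimulated control wells' mean, seen in both duplicate runs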
Each line names hits and unclear results; the compound was inactive in the other large screens (follow-up assays come after a bar, where shown). A selection: hits, their analogues and other compounds. The true share with any hit is near 2.9%.

COCCCn1c(=NC(=O)c2ccccc2)c(C#N)cc2c(=O)n3cccc(C)c3nc21	TRPC6 inhibitor -6.65 | HEK293 MPD ctr-2 inactive | HEK293 MPD ctr 2-2 inactive | TRPC4/MOR mod inactive | TRPC4/MOR inh 2 inactive | TRPC6 block conf inactive | TRPC6 act conf inactive
COc1cc(/C=C(\C#N)C(=O)NCCc2ccccc2)cc(OC)c1O	TRPC6 activator 14 (no result: TRPC4 inh) | HEK293 MPD ctr-2 394% | HEK293 MPD ctr 2-2 inactive | TRPC4/MOR mod 72% | TRPC4/MOR inh 2 inactive | TRPC6 block conf inactive | TRPC6 act conf 68%
CN(C)C/C(Cl)=C(\Cl)c1ccccc1	none
NNc1nc(-c2ccccc2Cl)nc2ccccc12	none
CCN(CC)CCNc1cc(C)nc2c1C(=O)C(=O)C=C2N1CCCCC1	TRPC6 inhibitor -7.46 | HEK293 MPD ctr-2 -273.5% | HEK293 MPD ctr 2-2 inactive | TRPC4/MOR mod -46.5% | TRPC4/MOR inh 2 39.0% | TRPC6 block conf inactive | TRPC6 act conf inactive
Clc1ccc(-[n+]2c(-c3cccc(Br)c3)[nH]c3nc4ccccc4nc32)cc1	TRPC6 inhibitor -5.06 | HEK293 MPD ctr-2 inactive | HEK293 MPD ctr 2-2 inactive | TRPC4/MOR mod inactive | TRPC4/MOR inh 2 37.5% | TRPC6 block conf inactive | TRPC6 act conf inactive
O=C(CSCc1cnn(-c2ccccc2)c1-n1cccc1)NCCN1CCOCC1	none
CCCCN(C)C(=O)c1cn(CC)c2ccc(S(=O)(=O)N(C)C)cc2c1=O	none
COc1ccc(OC)c(NC(=S)NCCC(c2ccccc2)c2ccccc2)c1	none
Cc1ccc(NC(=O)CC(O)(C(F)(F)F)C(F)(F)F)c(Br)c1	TRPC6 inhibitor -6.1 | HEK293 MPD ctr-2 inactive | HEK293 MPD ctr 2-2 inactive | TRPC4/MOR mod inactive | TRPC4/MOR inh 2 inactive | TRPC6 block conf inactive
CC1(c2ccc([N+](=O)[O-])cc2)Nc2ccccc2S1 (stereo not drawn)	none
CC(C)(C)c1ccc(CN2C(=O)CSC2=O)cc1	TRPC6 inhibitor -5.15 | HEK293 MPD ctr-2 inactive | HEK293 MPD ctr 2-2 inactive | TRPC4/MOR mod inactive | TRPC4/MOR inh 2 inactive | TRPC6 block conf inactive | TRPC6 act conf inactive

Screening data deposited in PubChem by Johns Hopkins Ion Channel Center.
